PMC12032937 (iScience, 2025)

Tests used:
mPRδ [1] = details: MDA231 cells transiently transfected to express mPRδ; cited from earlier work
mPRδ [2] = target: T1, mPRδ (Mus musculus, UniProt Q6TCG5); assay: PKC activation; assay type: cell-based; details: mPRδ-GFP cells, 300nM, 20 min, increase above control (100%)
T1 sequence (Q6TCG5 1-343): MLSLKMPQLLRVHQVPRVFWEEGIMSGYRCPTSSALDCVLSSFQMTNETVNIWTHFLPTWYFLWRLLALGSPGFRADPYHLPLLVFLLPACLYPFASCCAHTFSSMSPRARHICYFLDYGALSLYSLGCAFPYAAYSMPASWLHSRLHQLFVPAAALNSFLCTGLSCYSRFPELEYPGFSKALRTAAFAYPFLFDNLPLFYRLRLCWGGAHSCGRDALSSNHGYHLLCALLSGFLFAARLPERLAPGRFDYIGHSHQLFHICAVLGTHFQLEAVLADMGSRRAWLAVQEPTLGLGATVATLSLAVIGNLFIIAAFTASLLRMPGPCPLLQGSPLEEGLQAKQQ

mPRδ [3] = target: T1, mPRδ; assay: PKA activation; assay type: cell-based; details: mPRδ-GFP cells, 20 min, mean ± SEM, n=4
mPRε [4] = target: T2, mPRε (Mus musculus, UniProt Q6TCG2); assay: PKA activation; assay type: cell-based; details: mPRε-GFP cells, 20 min; for PKA activation, pPKA/PKA normalized to control (100%): mean ± SEM, n=4; for increase in PKA activation compared to control treatment: increase above control (100%)
T2 sequence (Q6TCG2 1-375): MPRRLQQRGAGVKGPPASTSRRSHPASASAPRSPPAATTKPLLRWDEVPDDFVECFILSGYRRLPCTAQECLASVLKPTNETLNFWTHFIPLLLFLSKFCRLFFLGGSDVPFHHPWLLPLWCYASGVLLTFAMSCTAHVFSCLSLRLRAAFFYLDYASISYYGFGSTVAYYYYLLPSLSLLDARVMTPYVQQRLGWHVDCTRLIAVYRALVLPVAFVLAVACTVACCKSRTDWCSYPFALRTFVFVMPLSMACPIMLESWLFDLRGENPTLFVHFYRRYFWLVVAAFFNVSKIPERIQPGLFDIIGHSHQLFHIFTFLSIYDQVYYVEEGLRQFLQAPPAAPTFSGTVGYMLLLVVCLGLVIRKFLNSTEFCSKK
Procedure, shortened: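 MDA-MB-231 cells lentivirally expressing mouse mPRε-C-terminal GFP, FACS-selected clonal line, kept in DMEM/10% charcoal-stripped FBS, passage ≤20. Treated 20 min with test compound at 3–300nM, lysed in RIPA with phosphatase inhibitors, immunoblotted for phospho and total kinase. Ratio normalized to control within the line, then to host MDA231 cells; n = 4 separate passages; two-way ANOVA, Sidak post hoc.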

mPRδ [5] = target: T1, mPRδ; assay: Gq luminescent reporter assay; assay type: cell-based
mPRε [6] = target: T2, mPRε; assay: Gs luminescent reporter assay; assay type: cell-based
Procedure, shortened: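 Clonal MDA-MB-231 cells stably expressing mouse mPRε with a C-terminal GFP tag, transfected (Lipofectamine 3000) with CRE-luciferase reporter, grown 72 h, then treated 6 h with a test compound concentration series; forskolin positive control. Lysed, luciferase luminescence read; runs kept only if positive control ≥2× untreated. Min/max scaled 0–100, curves fitted for EC50; n = 4.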

SMILES | phosphorylation of ERK (mPRδ [1]) | increase in PKC activation/phosphorylation compared to control treatment (mPRδ [2]) [%] | PKA activation, pPKA/PKA normalized to control (100%) (mPRδ [3]; 3nM) [%] | PKA activation, pPKA/PKA normalized to control (100%) (mPRδ [3]; 10nM) [%] | PKA activation, pPKA/PKA normalized to control (100%) (mPRδ [3]; 30nM) [%] | PKA activation, pPKA/PKA normalized to control (100%) (mPRδ [3]; 100nM) [%] | PKA activation, pPKA/PKA normalized to control (100%) (mPRδ [3]; 300nM) [%] | PKA activation, pPKA/PKA normalized to control (100%) (mPRε [4]; 3nM) [%] | PKA activation, pPKA/PKA normalized to control (100%) (mPRε [4]; 10nM) [%] | increase in PKA activation compared to control treatment (mPRε [4]; 30nM) [%] | PKA activation, pPKA/PKA normalized to control (100%) (mPRε [4]; 30nM) [%] | increase in PKA activation compared to control treatment (mPRε [4]; 100nM) [%] | PKA activation, pPKA/PKA normalized to control (100%) (mPRε [4]; 100nM) [%] | increase in PKA activation compared to control treatment (mPRε [4]; 300nM) [%] | PKA activation, pPKA/PKA normalized to control (100%) (mPRε [4]; 300nM) [%] | EC50 (mPRδ [5]) [nM] | EC50 (mPRε [6]) [nM]
CC(=O)[C@H]1CC[C@H]2[C@@H]3CCC4=CC(=O)CC[C@]4(C)[C@H]3CC[C@]12C [progesterone] | significant increase | – | – | – | – | – | – | – | – | – | – | – | – | – | – | – | –
CC(=O)[C@H]1CC[C@H]2[C@@H]3CC[C@H]4C[C@H](O)CC[C@]4(C)[C@H]3CC[C@]12C [ALLO, allopregnanolone] | significant increase | 43.58 ± 5.34 | 86.327 ± 5.39 | 91.441 ± 4.66 | 83.155 ± 4.54 | 98.624 ± 11.00 | 103.26 ± 14.05 | 105.57 ± 15.02 | 130.55 ± 16.45 | 53.44 | 153.4 ± 19.57 | 60.49 | 160.49 ± 20.14 | 64.44 | 164.44 ± 15.71 | 11.3 | 2.5
